According to the array DNA melting data of Ke et al. (doi:10.1101/2024.01.08.574731):

What was measured:
[1] = folding enthalpy; higher = less favourable; fluorescence melt of hairpins on a sequencing array, two-state fit; settings: sodium 0.088 M
Method in brief: (§1)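 Melting temperature and folding enthalpy were derived from bootstrapped two-state fits. The fitted temperatures were raised by 9.35 °C to agree with UV melts, and four replicates were combined by inverse variance. The underlying data were Cy3 fluorescence images of library hairpins, with annealed Cy3 and quencher oligos, on a sequenced MiSeq flow cell in 50 mM Na-HEPES pH 8.0, 25 mM NaCl, taken in 2.5 °C steps up to 60 °C, normalised to pre-quench Cy3 and to control constructs.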

[2] = melting temperature; fluorescence melt of hairpins on a sequencing array, two-state fit, raised by 9.35 °C to match UV melts; settings: sodium 0.088 M
Method in brief: as §1

Sequence	folding enthalpy [1] [kcal/mol]	Tm [2] [°C]
GGCCACGGAAACATGGCC (((((.(....).)))))	-49.2	53.3
CGAGGCCGGAAACGGTCG (((..(((....))))))	-19.7	48.5
GTGCAATCGAAAGATCAC (((..(((....))))))	-14	30
GGTCGGGGAAACCTGACC ((((.((....)).))))	-37.5	57.2
GATCGGAGGCCGATC ((((((...))))))	-40.3	55.8
GTCGGAGGAAACTTCGAC ((((.((....)).))))	-47.7	51
GATCGCGCTGGCGATC ((((((....))))))	-32.5	68.9
GAGACCCCGAAAGGGCTC (((..(((....))))))	-22.6	47.2
GCGCTGGGAAACCAGTGC ((.((((....)))).))	-45.9	60.6
GAGCACGAAAGTGGTCTC ((((((....)))..)))	-24	60
GCTCACGAAAGTGCAAGC ((((((....)))..)))	-17.4	39.4
GATCTCCCGAGAGATC ((((((....))))))	-38.6	52.7
GCATTGCGAAAGCGGTGC (((..((....))..)))	-22.3	58.8
GTCTGTGGAAACATAGGC (.((.((....)).)).)	-16.4	31.3
GATCGTGTAGACGATC ((((((....))))))	-39.8	59.6
GATCGGAGAACCGATC ((((((....))))))	-33.8	52.6
ATCCTGAAAAGGAT (((((....)))))	-18.9	45.2
GTATATGGAAACATGTAC (((.(((....))).)))	-29.6	37.2
GAACGAGGAAACCCGTTC (((((.(....).)))))	-33.5	45.9
GATCTACTTATAGATC ((((((....))))))	-29.4	43
GATCAGTGGCTGATC ((((((...))))))	-22	49.7
GAGGTTGGAAACAACTTC ((.((((....)))).))	-24	43.4
GGTTGCGAAAGCAGCACC ((((((....)))..)))	-12.4	41

Sequence	folding enthalpy [1] [kcal/mol]	Tm [2] [°C]
GATCCGTAATCGGATC ((((((....))))))	-34.4	57
GATCGGGGAAACTCGGTC ((.((.(....).)).))	-28.3	38
GTTGGGGGAAACCCCAAC (((((((....)))))))	-45.9	65.6
GACGGCGAAAGCCGGGTC ((((((....)))..)))	-11.3	68.2
GTCCGTGGAAACATGGGC (.((.((....)).)).)	-24.9	44.9
GCAGCGCGAAAGCGACGC ((..(((....)))..))	-18.4	60.7
GATCCAGCGTTGGATC ((((((....))))))	-44.2	49.6
GGGTTGGGAAACTGACCC ((((..(....)..))))	-26.5	45.1
GCGGCTACCCGC ((((....))))	-22.2	55.7
GAGTAAACGAAAGTTCTC (((..(((....))))))	-13.9	30.1
GCTAGGCGAAAGCCACGC ((..(((....)))..))	-14.3	41.5
GGATTCGAAAGAACTTCC ((((((....)))..)))	-8.73	28.4
GCGTGGGACGC ((((...))))	-16.9	52.4
GGCTTGGGAAACCAGGTC (.(.(((....))).).)	-23.2	37
GTGTTGGGAAACCAATAC ((.((((....)))).))	-41.5	45.7
CGAGGGCGGAAACGCTCG (((..(((....))))))	-16.9	48.5
GGTCGAGGAAACTCGGCC ((.((((....)))).))	-53.9	59.5
GAGGGCGAAAGCCGCCTC ((((((....)))..)))	-9.67	36.3
GATCCAGGGTTGGATC ((((((....))))))	-34.2	50.8
GCCTAGCGAAAGCGTGGC (((..((....))..)))	-30.2	64.5
GTGACTGCGAAAGCACAC (((..(((....))))))	-8.82	38.8
GGCACAACGAAAGTTGCC (((..(((....))))))	-16.4	44.2
GTGCGGCGAAAGCCTCAC (((.(((....))).)))	-29.4	53.8

Sequence	folding enthalpy [1] [kcal/mol]	Tm [2] [°C]
GCAAGCGCGAAAGCGTGC (((..(((....))))))	-12.5	47.5
GGAAACGAAAGTTGATCC ((((((....)))..)))	-14.5	29.3
GTCCCCGAAAGGGAGGAC ((((((....)))..)))	-17.4	49.7
GATCTGACTGCAGATC ((((((....))))))	-23.7	47
GTTCACACGAAAGTGAAC (((..(((....))))))	-23.8	49.2
GCCATGCGAAAGCACCGC ((..(((....)))..))	-8.84	24.1
GTTTCTCGAAAGAGGAAC (((.(((....))).)))	-34.7	49.1
GACCAGGGAAACCTGGCC (.(((((....))))).)	-15.2	45.5
GAGGTTACGAAAGTACTC (((..(((....))))))	-14.3	27.9
GTGACAGCGAAAGCTCAC (((..(((....))))))	-21.6	41.4
GCCACGCGAAAGCGCAGC ((..(((....)))..))	-10.6	43.6
GATCTAACGGTAGATC ((((((....))))))	-38.4	40.5
GATCCCCAGAGGGATC ((((((....))))))	-31.7	59.8
GCGAGCCATCGC ((((....))))	-28.4	57.2
GGTACTCGAAAGAGCACC (((.(((....))).)))	-34.8	50.5
GATCACAGGGGTGATC ((((((....))))))	-33.6	56.2
GCTACGGAAACGTAGC ((((((....))))))	-42	66.5
GGCCCCTCGAAAGAGGCC (((..(((....))))))	-15.6	43.8
GCCAGCCCGAAAGGGGGC (((..(((....))))))	-14.7	55.3
GTTCTCGAAAGAGAGAAC ((((((....)))..)))	-25.1	46.4
GTCAACCGAAAGGTAGAC (((.(((....))).)))	-31.6	51.5
GAACGCGAAAGCGAGTTC ((((((....)))..)))	-14.8	43.1
GACTCAGGAAACTGAATC ((.((((....)))).))	-16.3	27.7

Sequence	folding enthalpy [1] [kcal/mol]	Tm [2] [°C]
GGACCTGGAAACAGGCCC ((.((((....)))).))	-25.8	52.7
GCCTAGGAAACTAGGC ((((((....))))))	-36.2	58.7
GTTCGCGAAAGCGTTAAC ((((((....)))..)))	-10.9	27.8
GTAAGCGAAAGCTTGTAC ((((((....)))..)))	-11.7	32.3
GCAAAGCGAAAGCAGTGC (((..((....))..)))	-14	44.7
CGACCGGAAACGGCTTCG ((((((....)))..)))	-17	28.5
CGTAACGGAAACGTACG (((.(((....))))))	-31	44.3
GATACTGGAAACAGTATC (((((((....)))))))	-40.4	54.6
GCGTATGCGAAAGCACGC (((..(((....))))))	-20.9	53.1
GTGAGGGAAACCTCAC ((((((....))))))	-31.7	60.2
GCTTGGCGAAAGCTTAGC (((..((....))..)))	-16.9	53.4
GGCCCACGAAAGTGCGCC (((.(((....))).)))	-42.5	55.8
GCACCGCGAAAGCCATGC (((..((....))..)))	-9.79	28.6
GGATGGTCGAAAGACTCC (((..(((....))))))	-14.2	32.9
GTAAATCCGAAAGGATAC (((..(((....))))))	-11	33.8
GCGTTGCGAAAGCAAGGC ((.((((....)))).))	-30.3	68.5
GATCGCACCGCGATC ((((((...))))))	-34	69
GACTTGCGAAAGCAGTC (((.(((....))))))	-17.4	51.9
GTGGGGCCGAAAGGCCAC (((..(((....))))))	-16.2	64.9
GGGCGGCGAAAGCCCCC (((.(((....))))))	-17.3	65.6
GGTTACGCGAAAGCGACC (((..(((....))))))	-12.4	37.2
GAGAGCGAAAGCTTCCTC ((((((....)))..)))	-10.7	27.3
GATCTTAAAGAAGATC ((((((....))))))	-16.8	34.8
